Test results: ChEMBL document CHEMBL4257448, “Deciphering the origins of molecular toxicity of combretastatin A4 and its glycoconjugates: interactions with major drug transporters and their safety profiles in vitro and in vivo” (Medchemcomm, 2017); call rule not given here

Assays:
[1] = Toxicity in ip dosed DBA/2 mouse assessed as reduction in 15% body weight administered as daily dose for 3 days; format: organism-based; settings: in vivo
Outline: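 Adult male DBA/2 mice were dosed i.p. at 10 mL kg−1, with 5 per group. Controls (n = 8) received saline. MTD was the dose allowing 15% median body-weight loss with no toxic deaths or marked change in general signs within 3 days.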

[2] = Drug uptake in mock transfected HEK293 cells by HPLC-UV assay; format: ADME, cell-based; settings: human
[3] = tested on: HT-29; assay: […] for human HT-29 cells assessed as reduction in cell viability after 72 hrs by MTT assay; format: functional
Outline: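 HT29 cells were cultured in RPMI-1640 with glutamine and 10% FBS, seeded at 2000–7500 cells/well, and exposed for 72 h to drug in DMSO (final DMSO <0.1%). MTT was added at 0.83 mg mL−1 final and incubated overnight, then cells were lysed in SDS/HCl and read at 570 nm. Survival was expressed as percent of drug-free control; five replicate wells.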

[4] = biological target: T1, Solute carrier organic anion transporter family member 2B1 (Homo sapiens, UniProt O94956); assay: Substrate activity at human OATP2B1 expressed in HEK293 cells assessed as compound uptake in presence of OATP2B1 inhibitor rifampicin by HPLC-UV method; format: ADME, cell-based
T1 sequence (O94956 whole entry): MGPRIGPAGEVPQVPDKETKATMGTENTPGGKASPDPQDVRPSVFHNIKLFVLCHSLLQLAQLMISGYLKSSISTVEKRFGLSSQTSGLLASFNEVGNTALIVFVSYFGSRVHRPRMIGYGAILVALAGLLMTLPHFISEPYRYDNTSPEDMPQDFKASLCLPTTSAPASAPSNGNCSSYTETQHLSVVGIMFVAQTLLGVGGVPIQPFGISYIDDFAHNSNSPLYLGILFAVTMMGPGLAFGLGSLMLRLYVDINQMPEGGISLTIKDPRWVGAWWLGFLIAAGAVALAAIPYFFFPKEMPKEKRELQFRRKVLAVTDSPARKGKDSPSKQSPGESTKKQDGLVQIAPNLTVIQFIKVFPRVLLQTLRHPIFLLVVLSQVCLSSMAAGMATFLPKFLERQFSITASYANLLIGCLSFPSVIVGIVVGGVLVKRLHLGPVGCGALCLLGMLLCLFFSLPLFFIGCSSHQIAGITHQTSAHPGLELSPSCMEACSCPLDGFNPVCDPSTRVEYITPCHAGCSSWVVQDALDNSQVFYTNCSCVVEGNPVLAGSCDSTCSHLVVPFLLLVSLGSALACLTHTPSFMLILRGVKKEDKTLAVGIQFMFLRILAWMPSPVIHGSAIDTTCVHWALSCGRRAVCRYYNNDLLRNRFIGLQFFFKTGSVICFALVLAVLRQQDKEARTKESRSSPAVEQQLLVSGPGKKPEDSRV

[5] = tested on: Mus musculus; assay: Ratio of compound MTD to CA4 MTD in ip dosed DBA/2 mouse assessed as reduction in 15% body weight administered as daily dose for 3 days; format: ADME, organism-based; settings: in vivo, 72 h
[6] = Ratio of CA4 aqueous solubility to test compound aqueous solubility; format: physicochemical; settings: buffer
[7] = biological target: T1, Solute carrier organic anion transporter family member 2B1; assay: Substrate activity at human OATP2B1 expressed in HEK293 cells assessed as compound uptake by HPLC-UV method relative to control; format: ADME, cell-based
[8] = Drug uptake in mock transfected HEK293 cells in presence of OATP2B1 inhibitor rifampicin by HPLC-UV method; format: ADME, cell-based; settings: human

Compound	MTD at 72 h [1]	Drug uptake [2]	Ratio IC50 [3]	Drug uptake [4]	Ratio [5]	Ratio [6]	Drug uptake [7]	Drug uptake [8]
COc1ccc(/C=C\c2cc(OC)c(OC)c(OC)c2)cc1O [COMBRETASTATIN A4]	25 mg/kg	Active						
COc1ccc(/C=C\c2cc(OC)c(OC)c(OC)c2)cc1O[C@@H]1O[C@H](CO)[C@@H](O)[C@H](O)[C@H]1O	400 mg/kg		9.59	Active	16	610	60%	Active
